Data as given in ChEMBL document CHEMBL4145646, “Macrophilones from the Marine Hydroid Macrorhynchia philippina Can Inhibit ERK Cascade Signaling” (J Nat Prod, 2018).
Calls of active or inactive are those of the source. The rule behind the calls is not given here.

Experiments:
[1] = target: T1, Dual specificity mitogen-activated protein kinase kinase; MEK1/2 (Homo sapiens) (UniProt P36507+Q02750); assay: Increase in MEK phosphorylation in human COLO205 cells harboring B-Raf V600E mutant at 1 uM after 18 hrs by Western blot analysis; format: cell-based
T1 sequence (P36507 whole entry, looked up): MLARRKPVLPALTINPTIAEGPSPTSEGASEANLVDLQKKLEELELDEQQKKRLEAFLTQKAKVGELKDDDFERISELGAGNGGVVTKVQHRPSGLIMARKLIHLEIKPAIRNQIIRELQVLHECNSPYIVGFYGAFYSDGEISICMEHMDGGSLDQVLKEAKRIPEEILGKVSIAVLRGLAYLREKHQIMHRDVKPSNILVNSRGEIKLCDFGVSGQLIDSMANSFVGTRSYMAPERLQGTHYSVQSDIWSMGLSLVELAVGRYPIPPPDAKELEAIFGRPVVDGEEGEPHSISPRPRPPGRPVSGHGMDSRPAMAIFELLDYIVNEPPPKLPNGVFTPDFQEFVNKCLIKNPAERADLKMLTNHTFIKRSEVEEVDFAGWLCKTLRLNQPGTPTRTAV
T1 sequence (Q02750 whole entry, looked up): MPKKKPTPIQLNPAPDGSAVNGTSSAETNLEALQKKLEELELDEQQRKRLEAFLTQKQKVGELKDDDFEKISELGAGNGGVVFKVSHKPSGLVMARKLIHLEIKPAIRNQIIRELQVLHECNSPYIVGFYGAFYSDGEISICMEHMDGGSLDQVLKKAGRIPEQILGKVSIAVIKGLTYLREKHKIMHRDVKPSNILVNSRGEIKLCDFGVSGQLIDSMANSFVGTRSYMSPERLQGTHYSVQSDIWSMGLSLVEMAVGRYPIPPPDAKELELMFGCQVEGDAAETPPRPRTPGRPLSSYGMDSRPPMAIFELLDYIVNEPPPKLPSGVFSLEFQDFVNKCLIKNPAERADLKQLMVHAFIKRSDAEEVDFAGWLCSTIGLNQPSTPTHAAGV
Summary of the method: (§1)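 Colo205 cells grown at 37 °C, 5% CO2 in RPMI-1640 with 10% FBS and 2 mM L-glutamine. Compounds added in DMSO (final 0.1% v/v), vehicle-only controls. Cells washed twice in ice-cold PBS, lysed in RIPA buffer (pH 8.0, with protease and phosphatase inhibitors). Lysates clarified, equalized for protein, then immunoblotted for B-Raf, C-Raf, ERK2, MEK1, pS217/221-MEK and pT202/Y204-ERK.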

[2] = target: RAF proto-oncogene serine/threonine-protein kinase (Homo sapiens) (UniProt P04049); assay: Inhibition of C-Raf (unknown origin) at 10 uM using inactive MEK as substrate pretreated for 20 mins followed by substrate addition and measured after 30 mins in presence of [gamma32P]ATP by autoradiography
Chain of RAF proto-oncogene serine/threonine-protein kinase (Homo sapiens) (P04049 whole entry): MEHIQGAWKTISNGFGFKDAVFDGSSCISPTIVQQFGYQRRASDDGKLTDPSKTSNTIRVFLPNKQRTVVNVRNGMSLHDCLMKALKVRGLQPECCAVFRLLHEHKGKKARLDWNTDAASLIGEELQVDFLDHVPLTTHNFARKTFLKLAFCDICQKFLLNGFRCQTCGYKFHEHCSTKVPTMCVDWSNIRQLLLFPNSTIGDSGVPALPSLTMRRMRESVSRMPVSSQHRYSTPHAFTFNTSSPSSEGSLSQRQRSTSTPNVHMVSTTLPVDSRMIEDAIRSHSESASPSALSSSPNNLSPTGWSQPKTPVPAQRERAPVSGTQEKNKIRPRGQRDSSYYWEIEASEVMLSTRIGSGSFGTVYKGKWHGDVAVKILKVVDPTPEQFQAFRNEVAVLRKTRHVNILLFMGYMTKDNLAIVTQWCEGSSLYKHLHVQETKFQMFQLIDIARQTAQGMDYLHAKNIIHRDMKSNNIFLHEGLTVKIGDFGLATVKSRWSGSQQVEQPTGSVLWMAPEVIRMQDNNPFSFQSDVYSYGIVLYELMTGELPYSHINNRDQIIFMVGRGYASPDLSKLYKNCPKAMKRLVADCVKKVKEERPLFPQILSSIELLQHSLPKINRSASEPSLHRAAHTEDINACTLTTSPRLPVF

COLO 205 [3] = assay: Down regulation of total ERK level in human COLO205 cells harboring B-Raf V600E mutant at 1 to 10 uM measured after 18 hrs by Western blot analysis; format: functional, cell-based; summary of the method: as §1
[4] = target: Serine/threonine-protein kinase B-raf (Homo sapiens) (UniProt P15056); assay: Inhibition of B-Raf (unknown origin) at 10 uM using inactive MEK as substrate pretreated for 20 mins followed by substrate addition and measured after 30 mins in presence of [gamma32P]ATP by autoradiography
Chain of Serine/threonine-protein kinase B-raf (Homo sapiens) (P15056 whole entry): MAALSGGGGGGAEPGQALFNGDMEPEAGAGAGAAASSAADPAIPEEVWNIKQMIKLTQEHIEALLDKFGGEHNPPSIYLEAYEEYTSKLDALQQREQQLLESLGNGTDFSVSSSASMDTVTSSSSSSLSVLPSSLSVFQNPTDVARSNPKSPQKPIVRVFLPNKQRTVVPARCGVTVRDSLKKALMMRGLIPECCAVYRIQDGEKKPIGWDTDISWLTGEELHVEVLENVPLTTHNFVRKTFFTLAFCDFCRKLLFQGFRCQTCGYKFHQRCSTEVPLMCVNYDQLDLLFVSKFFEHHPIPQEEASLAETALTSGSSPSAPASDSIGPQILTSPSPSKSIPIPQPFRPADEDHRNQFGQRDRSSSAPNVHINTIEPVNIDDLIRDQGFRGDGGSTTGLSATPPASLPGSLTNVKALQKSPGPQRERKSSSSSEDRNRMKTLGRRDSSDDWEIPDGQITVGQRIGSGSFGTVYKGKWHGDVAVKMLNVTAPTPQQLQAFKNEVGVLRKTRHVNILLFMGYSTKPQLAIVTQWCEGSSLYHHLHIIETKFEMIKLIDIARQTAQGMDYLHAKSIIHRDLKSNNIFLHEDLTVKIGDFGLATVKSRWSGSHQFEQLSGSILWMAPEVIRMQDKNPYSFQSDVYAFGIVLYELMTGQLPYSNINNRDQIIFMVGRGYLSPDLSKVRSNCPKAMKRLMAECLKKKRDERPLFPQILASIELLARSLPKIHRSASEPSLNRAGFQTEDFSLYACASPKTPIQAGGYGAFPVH

SK-MEL-5 = assay: Growth inhibition of human SK-MEL-5 cells harboring B-Raf V600E mutant after 48 hrs by sulforhodamine B assay; format: functional, cell-based
Summary of the method: (§2)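 Tested in the NCI-60 human tumor cell line screen as DMSO solutions. Results analyzed with CellMiner bioinformatics tools.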

[5] = target: Dual specificity mitogen-activated protein kinase kinase 1 (Homo sapiens) (UniProt Q02750); assay: Inhibition of wild-type MEK1 (unknown origin) at 10 uM using inactive ERK2 as substrate pretreated for 20 mins followed by substrate addition and measured after 30 mins in presence of [gamma32P]ATP by autoradiography
Chain of Dual specificity mitogen-activated protein kinase kinase 1 (Homo sapiens) (Q02750 whole entry): as the sequence (Q02750 whole entry, looked up) above

Homo sapiens = species on record: Homo sapiens; assay: Inhibition of ERK (unknown origin)
MDA-MB-435 = assay: Growth inhibition of human MDA-MB-435 cells harboring B-Raf V600E mutant after 48 hrs by sulforhodamine B assay; format: functional, cell-based; summary of the method: as §2
Malme-3M = assay: Growth inhibition of human MALME-3M cells harboring B-Raf V600E mutant after 48 hrs by sulforhodamine B assay; format: functional, cell-based; summary of the method: as §2
COLO 205 [6] = assay: Growth inhibition of human COLO205 cells harboring B-Raf V600E mutant after 48 hrs by sulforhodamine B assay; format: functional, cell-based; summary of the method: as §2
[7] = tested on: Serine/threonine-protein kinase B-raf (Homo sapiens), P15056 [V600E]; assay: Increase in ERK phosphorylation in human COLO205 cells harboring B-Raf V600E mutant at 1 uM after 18 hrs by Western blot analysis; format: cell-based; summary of the method: as §1
Chain of Serine/threonine-protein kinase B-raf (Homo sapiens), P15056 [V600E] (P15056 whole entry V600E): as the sequence (P15056 whole entry) above, with V600E counted along it

COLO 205 [8] = assay: Effect on total MEK level in human COLO205 cells harboring B-Raf V600E mutant at 1 to 10measured after 18 hrs by Western blot analysis; format: functional, cell-based; summary of the method: as §1
COLO 205 [9] = assay: Effect on total ERK level in human COLO205 cells harboring B-Raf V600E mutant at 1 to 10measured after 18 hrs by Western blot analysis; format: functional, cell-based; summary of the method: as §1
[10] = target: T1, Dual specificity mitogen-activated protein kinase kinase; MEK1/2 (Homo sapiens); assay: Inhibition of MEK phosphorylation in human COLO205 cells harboring B-Raf V600E mutant at 1 to 10 uM after 18 hrs by Western blot analysis; format: cell-based; summary of the method: as §1
COLO 205 [11] = assay: Effect on total B-Raf level in human COLO205 cells harboring B-Raf V600E mutant at 1 to 10measured after 18 hrs by Western blot analysis; format: functional, cell-based; summary of the method: as §1
COLO 205 [12] = assay: Effect on total C-Raf level in human COLO205 cells harboring B-Raf V600E mutant at 1 to 10measured after 18 hrs by Western blot analysis; format: functional, cell-based; summary of the method: as §1

SMILES | Activity [1] | inhibition [2] | Activity (COLO 205 [3]) | inhibition [4] | growth inhibition (GI) (SK-MEL-5) | inhibition [5] | inhibition (Homo sapiens) | growth inhibition (GI) (MDA-MB-435) | growth inhibition (GI) (Malme-3M) | growth inhibition (GI) (COLO 205 [6]) | Activity [7] | Activity (COLO 205 [8]) | Activity (COLO 205 [9]) | inhibition [10] | Activity (COLO 205 [11]) | Activity (COLO 205 [12])
N=C1C2=C(NCCS2)C(=O)c2[nH]cc(CO)c21 | Active | inactive | inactive | inactive | Active | inactive | inactive | Active | Active | Active | Active | – | – | – | – | –
CSC1=C(N)C(=O)c2[nH]cc(CO)c2C1=N | – | inactive | inactive | inactive | Active | inactive | inactive | Active | Active | Active | – | – | – | – | – | –
CN(C)CCOc1ccc(-c2nc(-c3ccc4c(c3)CC/C4=N/O)c(-c3ccncc3)[nH]2)cc1 | – | – | – | – | – | – | – | – | – | – | – | inactive | inactive | Active | inactive | inactive
N=C1C2=C(NCC[S+]2[O-])C(=O)c2[nH]cc(CO)c21 (stereo unspecified) | Active | inactive | inactive | inactive | – | inactive | inactive | – | – | – | – | – | – | – | – | –
